Test results from ChEMBL document CHEMBL4321824, “Structure-Activity Relationships of cyclo(l-Tyrosyl-l-tyrosine) Derivatives Binding to Mycobacterium tuberculosis CYP121: Iodinated Analogues Promote Shift to High-Spin Adduct” (J Med Chem, 2019).

Experiments:
Cytochrome P450 [1] = molecular target: T1, Cytochrome P450 (Mycobacterium tuberculosis, UniProt A0A0T9WNE5); experiment: Binding affinity to Mycobacterium tuberculosis His6-tagged CYP121 assessed as compound-adduct formation by measuring high spin complex at 0.5 to 2 mM incubated for 20 mins by EPR Spectroscopic method (reference value: 0%)
T1 sequence (A0A0T9WNE5 whole entry): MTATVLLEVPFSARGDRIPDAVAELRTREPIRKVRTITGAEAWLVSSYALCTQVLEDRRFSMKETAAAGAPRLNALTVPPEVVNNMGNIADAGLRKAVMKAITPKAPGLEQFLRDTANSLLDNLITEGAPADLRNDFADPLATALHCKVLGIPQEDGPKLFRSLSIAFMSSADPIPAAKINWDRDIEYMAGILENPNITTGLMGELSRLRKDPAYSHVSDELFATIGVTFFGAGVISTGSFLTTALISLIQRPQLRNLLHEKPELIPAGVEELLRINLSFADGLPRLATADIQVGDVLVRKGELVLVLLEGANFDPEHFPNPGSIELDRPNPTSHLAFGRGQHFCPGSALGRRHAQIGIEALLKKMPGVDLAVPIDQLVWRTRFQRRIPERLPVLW
How it was run: (§1)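 EPR samples contained 155 µM CYP121 (untagged or His6-tagged) in 100 mM HEPES, 100 mM KCl, pH 7.5, with ligand or DMSO at a final 0.5–2 mM depending on solubility. Samples were incubated 20 min at room temperature and briefly centrifuged before spectra were recorded; the high-spin heme signal was assessed.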

Cytochrome P450 [2] = molecular target: T1, Cytochrome P450; experiment: Binding affinity to Mycobacterium tuberculosis His6-tagged CYP121 assessed as compound-adduct formation by measuring high spin complex by UV-visible scanning spectrophotometric analysis relative to control; parameters: concentration or dose not given beside the values
How it was run: (§2)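 Fraction of high-spin heme taken from UV-Vis titration spectra of CYP121 (untagged or His6-tagged; 3–4 µM, 25 °C, 100 mM potassium phosphate, 200 mM KCl, pH 7.8). %HS calculated from absorbances at 415 and 393 nm using LS and HS extinction coefficients.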

Cytochrome P450 [3] = molecular target: T1, Cytochrome P450; experiment: Stability in Mycobacterium tuberculosis assessed as CYP121-catalyzed turnover; assay type: ADME
[4] = test system: Mycobacterium tuberculosis; experiment: Antimycobacterial activity against Mycobacterium tuberculosis H37Rv assessed as reduction in bacterial growth after 7 days by resazurin based fluorescence assay; assay type: functional; settings: 168 h
How it was run: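 Mtb H37Rv grown in 7H9 with ADC to OD 0.6–0.8, then diluted to OD600 0.001 and added to 1:2 serial compound dilutions (usually from 100 µM; 0.1% DMSO). Incubated 7 days at 37 °C, then 0.05% w/v resazurin for 24 h at 37 °C. Fluorescence read at 590 nm, background subtracted, and survival expressed relative to untreated wells. Rifampicin served as positive control.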

Cytochrome P450 [5] = molecular target: T1, Cytochrome P450; experiment: Binding affinity to Mycobacterium tuberculosis His6-tagged CYP121 by UV-visible scanning spectrophotometric analysis
How it was run: (§3)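 Spectrophotometric titration of 3–4 µM CYP121 (untagged or N-terminal His6-tagged) at 25 °C in 100 mM potassium phosphate, 200 mM KCl, pH 7.8. Ligand in DMSO added stepwise from 0 µM until no further spectral change; spectra recorded 250–800 nm. Difference spectra taken against ligand-free enzyme, and peak-minus-trough ΔAmax plotted against [ligand]. KD obtained by hyperbolic fit, or Hill fit for sigmoidal data.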

Cytochrome P450 [6] = molecular target: T1, Cytochrome P450; experiment: Potency index, ratio of cyclo(L-Tyrosine-L-tyrosine) Kd for binding affinity to Mycobacterium tuberculosis CYP121 expressed in Escherichia coli HMS174 (DE3) to test compound Kd for binding affinity to Mycobacterium tuberculosis His6-tagged CYP121 by UV-visible scanning spectrophotometric analysis
Cytochrome P450 [7] = molecular target: T1, Cytochrome P450; experiment: Binding affinity to Mycobacterium tuberculosis CYP121 expressed in Escherichia coli HMS174 (DE3) by UV-visible scanning spectrophotometric analysis; how it was run: as §3
Cytochrome P450 [8] = molecular target: T1, Cytochrome P450; experiment: Binding affinity to Mycobacterium tuberculosis CYP121 expressed in Escherichia coli HMS174 (DE3) assessed as compound-adduct formation by measuring high spin complex at 0.5 to 2 mM incubated for 20 mins by EPR Spectroscopic method (reference value: 0%); how it was run: as §1
Cytochrome P450 [9] = molecular target: T1, Cytochrome P450; experiment: Binding affinity to Mycobacterium tuberculosis Mycobacterium tuberculosis CYP121 expressed in Escherichia coli HMS174 (DE3) assessed as compound-adduct formation by measuring high spin complex by UV-visible scanning spectrophotometric analysis relative to control; parameters: concentration or dose not given beside the values; how it was run: as §2
Cytochrome P450 [10] = molecular target: T1, Cytochrome P450; experiment: Potency index, ratio of cyclo(L-Tyrosine-L-tyrosine) Kd to test compound Kd for binding affinity to Mycobacterium tuberculosis CYP121 expressed in Escherichia coli HMS174 (DE3) by UV-visible scanning spectrophotometric analysis
Cytochrome P450 [11] = molecular target: T1, Cytochrome P450; experiment: Binding affinity to Mycobacterium tuberculosis CYP121 expressed in Escherichia coli HMS174 (DE3) at 120 uM by UV-visible scanning spectrophotometric analysis

O=C1N[C@@H](Cc2ccc(O)c(F)c2)C(=O)N[C@H]1Cc1ccc(O)cc1
Activity (Cytochrome P450 [1]): 1.2% | Activity (Cytochrome P450 [2]): 36% | Stability (Cytochrome P450 [3]): Stable | MIC [4]: > 100 µM | Kd (Cytochrome P450 [5]): 12.8 µM

O=C1N[C@@H](Cc2ccc(O)c(I)c2)C(=O)N[C@H]1Cc1ccc(O)cc1
Activity (Cytochrome P450 [1]): 86% | Activity (Cytochrome P450 [2]): 98% | Stability (Cytochrome P450 [3]): Stable | MIC [4]: > 100 µM | Ratio (Cytochrome P450 [6]): <= 100 | Kd (Cytochrome P450 [5]): 0.28 µM

Cc1cc(C[C@@H]2NC(=O)[C@H](Cc3ccc(O)cc3)NC2=O)cc(C)c1O
Activity (Cytochrome P450 [1]): 62% | Activity (Cytochrome P450 [2]): 75% | Stability (Cytochrome P450 [3]): Stable | MIC [4]: > 100 µM | Kd (Cytochrome P450 [5]): 15.1 µM

O=C1N[C@@H](Cc2ccc(O)c(Cl)c2)C(=O)N[C@H]1Cc1ccc(O)cc1
Activity (Cytochrome P450 [1]): 21% | Activity (Cytochrome P450 [2]): 68% | Stability (Cytochrome P450 [3]): Stable | MIC [4]: > 100 µM | Kd (Cytochrome P450 [5]): 1.5 µM

O=C1N[C@@H](Cc2cc(I)c(O)c(I)c2)C(=O)N[C@H]1Cc1ccc(O)cc1
Activity (Cytochrome P450 [1]): 38% | Activity (Cytochrome P450 [2]): 74% | Stability (Cytochrome P450 [3]): Stable | MIC [4]: > 100 µM | Kd (Cytochrome P450 [5]): 9.1 µM

O=C1N[C@@H](Cc2ccc(O)c(I)c2)C(=O)N[C@H]1Cc1ccc(O)c(I)c1
Stability (Cytochrome P450 [3]): Stable | MIC [4]: > 100 µM | Kd (Cytochrome P450 [7]): 0.45 µM | Activity (Cytochrome P450 [8]): 100% | Ratio (Cytochrome P450 [6]): <= 100 | Activity (Cytochrome P450 [9]): 100%

O=C1N[C@@H](Cc2ccc(F)cc2)C(=O)N[C@H]1Cc1ccc(F)cc1
Stability (Cytochrome P450 [3]): Stable | MIC [4]: > 100 µM | Kd (Cytochrome P450 [7]): 6.3 µM | Activity (Cytochrome P450 [8]): 1.5% | Activity (Cytochrome P450 [9]): 1%

O=C1N[C@@H](Cc2ccc(O)cc2)C(=O)N[C@H]1Cc1ccccc1
Stability (Cytochrome P450 [3]): Stable | MIC [4]: > 100 µM | Kd (Cytochrome P450 [7]): 80.8 µM | Activity (Cytochrome P450 [8]): 1.4% | Activity (Cytochrome P450 [9]): 5%

O=C1N[C@@H](Cc2ccc(O)c(Br)c2)C(=O)N[C@H]1Cc1ccc(O)cc1
Activity (Cytochrome P450 [1]): 68% | Activity (Cytochrome P450 [2]): 85% | Stability (Cytochrome P450 [3]): Stable | MIC [4]: > 100 µM | Kd (Cytochrome P450 [5]): 0.46 µM

COc1ccc(C[C@@H]2NC(=O)[C@H](Cc3ccc(O)cc3)NC2=O)cc1
Ratio (Cytochrome P450 [10]): 3 | Stability (Cytochrome P450 [3]): Stable | MIC [4]: > 100 µM | Kd (Cytochrome P450 [7]): 10.4 µM | Activity (Cytochrome P450 [8]): 64% | Activity (Cytochrome P450 [9]): 61%

O=C1N[C@@H](Cc2ccccc2)C(=O)N[C@H]1Cc1ccccc1
Stability (Cytochrome P450 [3]): Stable | MIC [4]: > 100 µM | Kd (Cytochrome P450 [7]): 2.4 µM | Activity (Cytochrome P450 [8]): 0% | Activity (Cytochrome P450 [9]): 3%

COc1ccc(C[C@@H]2NC(=O)[C@H](Cc3ccc(OC)cc3)NC2=O)cc1
Stability (Cytochrome P450 [3]): Stable | MIC [4]: > 100 µM | Kd (Cytochrome P450 [7]): 29.4 µM | Activity (Cytochrome P450 [8]): 56% | Activity (Cytochrome P450 [9]): 35%

Cc1cc(O)cc(C)c1C[C@@H]1NC(=O)[C@H](Cc2ccc(O)cc2)NC1=O
Activity (Cytochrome P450 [11]): Not Active | Activity (Cytochrome P450 [1]): 1.9% | Activity (Cytochrome P450 [2]): 1% | Stability (Cytochrome P450 [3]): Stable | MIC [4]: > 100 µM | Kd (Cytochrome P450 [5]): > 100 µM

O=C1N[C@H]2Cc3ccc(O)c(c3)-c3cc(ccc3O)C[C@@H]1NC2=O
Stability (Cytochrome P450 [3]): Unstable

O=C1N[C@@H](Cc2ccc(O)cc2)C(=O)N[C@H]1Cc1ccc(O)cc1
Activity (Cytochrome P450 [8]): 2.7% | Activity (Cytochrome P450 [9]): 52%

Cc1cc(C[C@@H]2NC(=O)[C@H](Cc3ccc(O)cc3)NC2=O)ccc1O
Activity (Cytochrome P450 [1]): 11% | Activity (Cytochrome P450 [2]): 91% | Stability (Cytochrome P450 [3]): Stable | MIC [4]: > 100 µM | Kd (Cytochrome P450 [5]): 1.1 µM

O=C1N[C@@H](Cc2ccc(I)cc2)C(=O)N[C@H]1Cc1ccc(I)cc1
Stability (Cytochrome P450 [3]): Stable | MIC [4]: > 100 µM | Kd (Cytochrome P450 [7]): 0.72 µM | Activity (Cytochrome P450 [8]): 7.5% | Ratio (Cytochrome P450 [6]): <= 100 | Activity (Cytochrome P450 [9]): 3%

Cc1cc(O)ccc1C[C@@H]1NC(=O)[C@H](Cc2ccc(O)cc2)NC1=O
Activity (Cytochrome P450 [1]): 0.6% | Activity (Cytochrome P450 [2]): 20% | Stability (Cytochrome P450 [3]): Stable | MIC [4]: > 100 µM | Kd (Cytochrome P450 [5]): 39.8 µM
